Compound activity: PubChem, several laboratories
A selection: hits, their analogues and other compounds. The true share with any hit is near 2%.
LGR2 antag: Drosophila LGR2 receptor signaling inhibition | HEK293 LGR2, CRE-luciferase, bursicon-stimulated, 4 h | inhibition, % at 9.99 µM | actives 0.35% (n = 380,000) | AID 720647;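 active means drop in luminescence signal, shown as inhibition above about 50% in the replicate tests, limit read from the data, passing the limit was not always enough; inconclusive means probably only some replicates passing the limit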;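 further: agonist challenge used bursicon conditioned medium at about half maximal strength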
CaV13 ICDI inh: Primary screen for inhibitors of IQ motif and Ca2+-dependent inactivation inhibitor domain binding in CACNA1D, Förster resonance energy transfer in living cells, … | AID 743397 | actives 0.098% (n = 340,000) | inhibition, % at 12.3 µM | HEK cells, CFP/YFP FRET ICDI-IQ, plate reader, 10 min; percent FRET-ratio fall versus neutral wells;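 active means mean replicate inhibition of at least 30% and at least 1% of replicates passing that level; inconclusive means only one of the two criteria is met; inactive means neither criterion is met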;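 further: 0% = median of the neutral control wells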
TROY signal inh: inhibitors of TROY-dependent NF-kB signaling | Q293 LMP1-TROYcd NF-kB luciferase reporter, 4 h | inhibition, % at 10 µM | actives 0.98% (n = 360,000) | AID 1347056;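 active means compounds whose plate-normalised and pattern-corrected inhibition of the luciferase reporter signal at the single screening dose is 50% or more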
TWEAK-Fn14 inh: TWEAK-Fn14 signaling inhibition; TWEAK-stimulated Fn14 reporter cells, luciferase luminescence, 8 h; inhibition, % at 10 µM; actives 2% (n = 360,000); AID 1159606; in the data active means inhibition above about 50%
Xi reactivation: X-chromosome reactivation activator | XiGFP mouse fibroblasts, % GFP-positive cells imaging, 3 d; cells co-treated with 5-aza-dC sensitizer; scaled so ellipticine positive control = 100% | AID 743238 | actives 0.055% (n = 360,000) | activation, % at 7.58 µM;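 active means mean normalized replicate activation at least 10% and every replicate at or above 10%; inconclusive means only one of the two criteria met; inactive means mean below 10% and not all replicates reach 10%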;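 further: 0% = median of on-plate neutral control wells and 100% = ellipticine 6 µM median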
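System: XiGFP fibroblasts, SV40-immortalized. Medium: DMEM plus 5-aza-dC sensitizer. Doses: single point. Timing: 3 d treatment, 15 min room-temperature fixation. Control set: ellipticine 6 µM.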
Starred values were filed as active, the others as inactive.

CCOC(=O)c1[nH]c2ccccc2c1NC(=O)c1ccc(Br)o1 was read as LGR2 antag 12, CaV13 ICDI inh -8, TROY signal inh -5 and TWEAK-Fn14 inh 66*.
Screening Cc1ccc(NC2=CC(=O)CC(C)(C)C2)cc1C returned CaV13 ICDI inh -5, TROY signal inh -26 and TWEAK-Fn14 inh -12.
For Cc1cc(Sc2nc(N)ncc2[N+](=O)[O-])ncn1 the results were LGR2 antag -3, CaV13 ICDI inh -4, TROY signal inh 5, TWEAK-Fn14 inh 32 and Xi reactivation 1.
CCC(=O)NC[C@H]1[C@@H](c2ccccc2)[C@H](CO)N1C(=O)C1CCC1 was read as LGR2 antag -4 and Xi reactivation 0.
`N#Cc1c(N)n(CCOC(=O)c2cccc(Br)c2)c2nc3ccccc3nc12` gave TROY signal inh 69* and TWEAK-Fn14 inh 12.
Screening COc1ccccc1C1=NNC(=Nc2cccc(S(=O)(=O)N(C)C)c2)SC1 returned LGR2 antag 8, CaV13 ICDI inh 1, TROY signal inh 16, TWEAK-Fn14 inh 50* and Xi reactivation 0.
COc1ccc(C(CC(=O)c2ccc(C)cc2)Sc2ccccc2N)cc1 (configuration not stated) was read as LGR2 antag 32, CaV13 ICDI inh -7, TROY signal inh 11, TWEAK-Fn14 inh 70* and Xi reactivation 0.
CC(=O)c1ccc(NS(=O)(=O)c2cccc(C(=O)Nc3ccccc3C(=O)O)c2)cc1 was read as LGR2 antag -11, CaV13 ICDI inh -6, TROY signal inh 13, TWEAK-Fn14 inh 82* and Xi reactivation 0.
For CCOc1ccc2nc(NCCNC(=O)CC)c(C#N)cc2c1 the results were CaV13 ICDI inh 33*, TROY signal inh -13 and TWEAK-Fn14 inh -1.
Screening O=C(NCC[C@H]1CC[C@H](NS(=O)(=O)Cc2ccccc2)[C@@H](CO)O1)C1CCCC1 returned LGR2 antag 4 and Xi reactivation 0.
COc1ccc(OC)c(NC(=O)c2nc(S(=O)(=O)Cc3ccccc3)ncc2Cl)c1 was read as LGR2 antag 16, CaV13 ICDI inh -2, TROY signal inh 83*, TWEAK-Fn14 inh 76* and Xi reactivation 3.
Cc1ccc(N=C2NC(=O)CS2)c(C)c1 was read as CaV13 ICDI inh -6 and TWEAK-Fn14 inh 101*.
Screening COc1ccc(C)cc1NC(=O)c1ccccc1NS(=O)(=O)c1ccc(Cl)s1 returned LGR2 antag 19, CaV13 ICDI inh -14, TROY signal inh 58* and TWEAK-Fn14 inh 69*.
For COc1ccc(C(=O)Nc2ccc(NC(=O)c3ccccn3)cn2)cc1 the results were LGR2 antag -2, CaV13 ICDI inh -7, TROY signal inh -14, TWEAK-Fn14 inh 1 and Xi reactivation 0.
For CCN1CCN(Cc2ccc(NC(=O)Nc3ccccc3)cc2)CC1 the results were TROY signal inh 53* and TWEAK-Fn14 inh 60*.
Cc1cnc(NC(=O)c2ccc3c(c2)OCCO3)s1 was read as LGR2 antag 96*, CaV13 ICDI inh -5, TROY signal inh 85*, TWEAK-Fn14 inh 103* and Xi reactivation 0.
BrC(=C\c1ccccc1)/C=N/Nc1ccc2nncn2n1 was read as LGR2 antag -16, CaV13 ICDI inh -3, TROY signal inh -34, TWEAK-Fn14 inh -12 and Xi reactivation 0.
`C(=C\c1ccco1)/c1nc2ccccc2[nH]1` gave LGR2 antag -49, CaV13 ICDI inh -4, TROY signal inh -13, TWEAK-Fn14 inh 2 and Xi reactivation 0.
O=C(Nc1cc(S(=O)(=O)N2CCOCC2)ccc1O)c1ccc(NS(=O)(=O)c2ccc(Cl)s2)cc1 was read as LGR2 antag -2, CaV13 ICDI inh -6, TROY signal inh 8, TWEAK-Fn14 inh 2 and Xi reactivation 0.
CCOC(=O)CSc1n[nH]c(NC(=O)c2ccccc2)n1 was read as LGR2 antag 4, CaV13 ICDI inh -8, TROY signal inh 16 and TWEAK-Fn14 inh 27.
For CN(c1ccc(OCC(=O)Nc2nc3ccccc3s2)cc1)S(=O)(=O)c1ccccc1 the results were LGR2 antag -14, CaV13 ICDI inh -6, TROY signal inh 51*, TWEAK-Fn14 inh 41 and Xi reactivation 0.
For O=[N+]([O-])c1ccc(O)c(-c2cc(C(F)(F)F)nc(-c3ccccc3)n2)c1 the results were LGR2 antag -13, CaV13 ICDI inh -3, TROY signal inh 8, TWEAK-Fn14 inh 75* and Xi reactivation 0.
Screening CCOC(=O)C1CCN(c2ncnc3c2cnn3-c2ccc(Cl)cc2)CC1 returned LGR2 antag -33, CaV13 ICDI inh -10, TROY signal inh -1 and TWEAK-Fn14 inh 52*.
Screening O=C(NC12CC3CC(CC(C3)C1)C2)c1ccccc1 returned LGR2 antag -6, CaV13 ICDI inh -3, TROY signal inh -10, TWEAK-Fn14 inh 6 and Xi reactivation 0.
`O=c1[nH]c(=S)[nH]c2c1C(c1ccc(Br)cc1)c1c([nH]c(=S)[nH]c1=O)O2` gave LGR2 antag 13, CaV13 ICDI inh -19, TROY signal inh 4, TWEAK-Fn14 inh 77* and Xi reactivation 0.
Screening CC(C)(C)c1cc[n+](C2=C([O-])c3ccccc3C(=O)/C2=N\S(=O)(=O)c2ccccc2)cc1 returned LGR2 antag 3, CaV13 ICDI inh -15, TROY signal inh 60*, TWEAK-Fn14 inh 80* and Xi reactivation 0.
For CN(Cc1ccccc1F)c1ncnc2sccc12 the results were LGR2 antag -1, CaV13 ICDI inh -7, TROY signal inh 20, TWEAK-Fn14 inh 51* and Xi reactivation 0.
Screening CC(=O)c1c(C)[nH]c(C(=O)Nc2nc(-c3ccc(Cl)cc3)cs2)c1C returned LGR2 antag 2, CaV13 ICDI inh -4, TROY signal inh 58*, TWEAK-Fn14 inh 68* and Xi reactivation 0.
Screening C=Cc1cnc([N+](=O)[O-])n1C returned LGR2 antag -15, CaV13 ICDI inh -7, TROY signal inh -1, TWEAK-Fn14 inh 7 and Xi reactivation 88*.
`COc1ccccc1-c1ccc2c(c1)O[C@@H](CN(C)C(=O)c1ccccc1)[C@@H](C)CN([C@H](C)CO)S2(=O)=O` gave LGR2 antag 2 and Xi reactivation -1.
Screening BrC(=C\c1ccccc1)/C=N/n1cnnc1 returned LGR2 antag 86*, CaV13 ICDI inh -4, TROY signal inh 16, TWEAK-Fn14 inh 72* and Xi reactivation 0.
For COc1ccc(Nc2oc(COc3ccccc3OC)nc2C#N)cc1 the results were CaV13 ICDI inh -3, TROY signal inh 1, TWEAK-Fn14 inh 55* and Xi reactivation 0.
`Cc1ccc(S(=O)(=O)N2CCCCC2)cc1NC(=O)Cn1ncc(Cl)c(Cl)c1=O` gave LGR2 antag 54*, CaV13 ICDI inh -5, TROY signal inh 80*, TWEAK-Fn14 inh 100* and Xi reactivation 1.
